Values joined by “and” are separate entries in the source; they are usually repeats but may differ in a detail not shown here. Equal values may be shown once.
Key:
Cavia porcellus [1] = species: Cavia porcellus; experiment: Apparent pA2 value at 3 nM concentration of mepyramine in guinea pig ileum; format: functional; settings: read-out: pA2 (converted)
[2] = target: Histamine H1 receptor (Cavia porcellus) (UniProt P31389); experiment: Concentration required for agonistic activity against histamine in guinea pig ileum; format: functional, tissue-based
[3] = target: Histamine H1 receptor (Cavia porcellus) (UniProt P31389); experiment: Maximum response (E max) against histamine H1 receptor in guinea pig ileum; format: tissue-based
Histamine H3 receptor = Histamine H3 receptor (Cavia porcellus, UniProt Q9JI35); experiment: Tested for Antagonistic activity at histamine H3 receptor in guinea pig ileal longitudinal muscle in the presence of mepyramine at a concentration of 1-3 micro M; format: functional; settings: read-out: pA2 (converted)
Procedure, shortened: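 Field-stimulated ileal longitudinal muscle (15 V, 0.5 ms, 0.1 Hz), 37 °C, mepyramine 1–3 μM throughout. […] Antagonists used only at concentrations not blocking M3 receptors; apparent pA2 from rightward shift.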

[4] = target: Histamine H1 receptor (Cavia porcellus) (UniProt P31389); experiment: (§1) Equilibrium dissociation constant (pKp) against histamine H1 receptor in guinea pig ileum; format: tissue-based
Histamine H1 receptor [5] = target: T1, Histamine H1 receptor (Cavia porcellus, UniProt P31389); experiment: Effective concentration against histamine H1 receptor in guinea pig ileum; format: tissue-based
[6] = target: Muscarinic acetylcholine receptor M3 (Cavia porcellus, UniProt Q8VH26); experiment: Antagonistic activity for carbachol induced contractions in guinea pig ileum against Muscarinic acetylcholine receptor M3 in the presence of mepyramine at a concentration of 1-3 micro M; format: functional, tissue-based; settings: read-out: pA2 (converted)
[7] = target: Histamine H2 receptor (Cavia porcellus) (UniProt P47747); settings: Cardiac atrium
Cavia porcellus [8] = species: Cavia porcellus; experiment: Apparent pA2 value of compound at 100 nM concentration of mepyramine in guinea pig aorta
Cavia porcellus [9] = species: Cavia porcellus; experiment: tissue or blood; settings: Ileum, read-out: pA2 (converted)
Histamine H1 receptor [10] = target: T1, Histamine H1 receptor; experiment: Effective concentration against histamine H1 receptor in endothelium-Denuded rings of guinea pig Aorta
Cavia porcellus [11] = species: Cavia porcellus; experiment: Apparent pD2 value of compound at 3 nM concentration of mepyramine in guinea pig ileum; format: functional
Cavia porcellus [12] = species: Cavia porcellus; experiment: Full pA2 value of compound at 2-100 nM concentration of mepyramine in guinea pig ileum; format: functional; settings: read-out: pA2 (converted)
[13] = target: Histamine H1 receptor (Rattus norvegicus) (UniProt P31390); experiment: Maximum response (E max) against H1 receptor in rat aorta; format: tissue-based
[14] = target: Histamine H1 receptor (Cavia porcellus) (UniProt P31389); experiment: Concentration required for agonistic activity against histamine H1 receptor in guinea pig ileum; format: functional, tissue-based
[15] = target: Histamine H1 receptor (Cavia porcellus) (UniProt P31389); experiment: Maximum response (E max) against Histamine H1 receptor in guinea pig ileum; format: tissue-based
Histamine H1 receptor [16] = target: T2, Histamine H1 receptor (Rattus norvegicus, UniProt P31390); experiment: Apparent pA2 value of compound at 50 nM concentration of mepyramine in rat aorta; format: functional, tissue-based; settings: read-out: pA2 (converted)
[17] = target: Histamine H1 receptor (Cavia porcellus) (UniProt P31389); experiment: Maximum response (E max) against H1 receptor in guinea pig ileum; format: tissue-based
Histamine H2 receptor = Histamine H2 receptor (Cavia porcellus, UniProt P47747); experiment: Tested for inhibition of histamine H2 receptor-induced rise in heart rate in guinea pig right atrium in the presence of mepyramine at a concentration of 0.3 micro M; format: tissue-based, Cardiac atrium
Histamine H1 receptor [18] = target: T2, Histamine H1 receptor; experiment: (§2) Effective concentration against histamine H1 receptor in rat aorta
Histamine H1 receptor [19] = target: T1, Histamine H1 receptor; experiment: Apparent pA2 value of compound at 10 nM concentration of mepyramine in guinea pig aorta
Cavia porcellus [20] = species: Cavia porcellus; experiment: Apparent pA2 value of compound at 3 nM concentration of mepyramine in guinea pig ileum
Cavia porcellus [21] = species: Cavia porcellus; experiment: Full pA2 value of compound at 3-30 nM concentration of mepyramine in guinea pig ileum; format: functional; settings: read-out: pA2 (converted)
Histamine H1 receptor [22] = target: T1, Histamine H1 receptor; experiment: Apparent pA2 value of compound at 10 nM concentration of mepyramine in guinea pig aorta; remark: listed apart in the source
Histamine H1 receptor [23] = target: T1, Histamine H1 receptor; experiment: as above; remark: listed apart in the source
Cavia porcellus [24] = species: Cavia porcellus; experiment: as above
Histamine H1 receptor [25] = target: T2, Histamine H1 receptor; experiment: as §2; format: tissue-based
[26] = target: Histamine H1 receptor (Cavia porcellus) (UniProt P31389); experiment: as §1; format: functional, tissue-based

Histamine H2 receptor (Cavia porcellus), sequence (P47747 whole entry): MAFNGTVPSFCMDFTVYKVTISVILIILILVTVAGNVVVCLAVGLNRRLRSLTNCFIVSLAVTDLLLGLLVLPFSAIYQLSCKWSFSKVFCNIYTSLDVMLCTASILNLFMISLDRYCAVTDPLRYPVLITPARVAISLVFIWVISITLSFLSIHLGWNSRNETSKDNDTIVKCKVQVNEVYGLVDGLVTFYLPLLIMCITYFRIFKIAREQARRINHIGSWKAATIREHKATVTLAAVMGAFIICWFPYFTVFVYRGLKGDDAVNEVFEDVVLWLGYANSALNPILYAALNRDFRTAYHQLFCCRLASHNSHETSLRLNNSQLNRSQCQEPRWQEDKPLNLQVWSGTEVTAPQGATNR
T2 sequence (P31390 whole entry): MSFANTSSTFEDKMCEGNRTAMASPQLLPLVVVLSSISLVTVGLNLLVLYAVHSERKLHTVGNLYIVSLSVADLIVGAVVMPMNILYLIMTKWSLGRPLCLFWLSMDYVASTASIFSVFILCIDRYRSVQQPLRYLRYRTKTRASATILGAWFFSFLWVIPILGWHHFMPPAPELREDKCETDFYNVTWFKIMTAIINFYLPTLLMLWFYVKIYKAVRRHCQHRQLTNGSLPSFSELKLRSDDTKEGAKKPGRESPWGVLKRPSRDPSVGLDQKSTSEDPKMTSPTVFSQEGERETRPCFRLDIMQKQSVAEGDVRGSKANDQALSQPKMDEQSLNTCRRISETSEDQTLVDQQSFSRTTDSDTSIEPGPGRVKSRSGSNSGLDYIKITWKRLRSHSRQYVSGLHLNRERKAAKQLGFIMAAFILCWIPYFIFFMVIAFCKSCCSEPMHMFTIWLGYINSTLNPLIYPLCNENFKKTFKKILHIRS
Histamine H1 receptor (Rattus norvegicus), sequence (P31390 whole entry): as above
Muscarinic acetylcholine receptor M3, sequence (Q8VH26 whole entry): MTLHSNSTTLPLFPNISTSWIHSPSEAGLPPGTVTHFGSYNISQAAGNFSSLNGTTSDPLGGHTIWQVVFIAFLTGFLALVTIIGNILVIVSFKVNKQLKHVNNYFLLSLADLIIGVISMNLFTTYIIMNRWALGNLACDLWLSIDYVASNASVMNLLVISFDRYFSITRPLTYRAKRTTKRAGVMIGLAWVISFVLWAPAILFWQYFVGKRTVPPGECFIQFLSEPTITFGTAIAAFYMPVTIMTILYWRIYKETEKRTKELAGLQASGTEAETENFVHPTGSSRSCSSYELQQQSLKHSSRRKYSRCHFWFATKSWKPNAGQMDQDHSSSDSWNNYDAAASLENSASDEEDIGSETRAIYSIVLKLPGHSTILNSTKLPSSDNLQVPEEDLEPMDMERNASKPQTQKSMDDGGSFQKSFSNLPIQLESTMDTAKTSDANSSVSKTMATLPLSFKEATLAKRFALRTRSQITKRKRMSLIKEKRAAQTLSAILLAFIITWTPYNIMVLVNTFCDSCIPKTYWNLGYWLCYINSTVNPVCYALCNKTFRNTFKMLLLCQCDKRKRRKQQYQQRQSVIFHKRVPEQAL
T1 sequence (P31389 whole entry): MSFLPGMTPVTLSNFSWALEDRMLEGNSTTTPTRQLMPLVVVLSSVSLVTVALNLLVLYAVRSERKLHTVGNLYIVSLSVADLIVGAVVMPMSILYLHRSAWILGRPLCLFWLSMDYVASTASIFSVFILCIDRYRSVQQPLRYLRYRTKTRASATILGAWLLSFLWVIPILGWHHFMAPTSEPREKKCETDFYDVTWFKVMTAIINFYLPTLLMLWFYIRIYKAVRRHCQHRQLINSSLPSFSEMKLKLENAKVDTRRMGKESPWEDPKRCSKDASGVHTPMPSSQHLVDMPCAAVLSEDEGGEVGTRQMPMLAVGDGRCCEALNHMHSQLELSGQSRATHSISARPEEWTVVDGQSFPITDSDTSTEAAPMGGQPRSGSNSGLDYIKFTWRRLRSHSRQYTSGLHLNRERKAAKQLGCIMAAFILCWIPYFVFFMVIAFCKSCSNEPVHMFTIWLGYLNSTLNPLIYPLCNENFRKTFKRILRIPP
Histamine H1 receptor (Cavia porcellus), sequence (P31389 whole entry): as above
Histamine H3 receptor, sequence (Q9JI35 whole entry): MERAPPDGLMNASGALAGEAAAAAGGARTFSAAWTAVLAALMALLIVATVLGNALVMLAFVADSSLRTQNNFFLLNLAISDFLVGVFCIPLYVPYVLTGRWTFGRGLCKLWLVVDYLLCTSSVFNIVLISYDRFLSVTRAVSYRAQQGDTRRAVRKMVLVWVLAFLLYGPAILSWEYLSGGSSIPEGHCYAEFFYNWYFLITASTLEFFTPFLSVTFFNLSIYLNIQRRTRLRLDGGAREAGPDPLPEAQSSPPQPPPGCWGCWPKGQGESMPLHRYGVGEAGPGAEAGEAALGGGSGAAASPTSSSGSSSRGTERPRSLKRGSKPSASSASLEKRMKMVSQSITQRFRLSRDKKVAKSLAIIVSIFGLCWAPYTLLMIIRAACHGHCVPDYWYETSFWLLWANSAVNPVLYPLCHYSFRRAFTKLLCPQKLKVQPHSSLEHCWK
Histamine H2 receptor, sequence (P47747 whole entry): as the sequence (P47747 whole entry) above

Compound | Concentration [2] [µM] | Emax [3] | Kb (Histamine H3 receptor) [µM] | pKp [4] | EC50 (Histamine H1 receptor [5]) [µM] | Kb [6] [µM] | pD2 [7] | EC50 (Histamine H1 receptor [10]) [µM] | Kb (Cavia porcellus [1]) [µM] | further results
c1ccc(C(CCc2nc(CCNCCCCCc3ccccn3)c[nH]2)c2ccccc2)cc1 | 3 | 83% | > 0.316 | 6.74 | 0.0155 | 0.513 | 5.02 | – | 0.00182 | –
CNCCc1c[nH]c(CCC(c2ccccc2)c2ccccc2)n1 | – | – | – | 6.45 | – | – | – | – | – | Kb (Cavia porcellus [8]): 0.00178 µM
NCCc1c[nH]cn1 [HISTAMINE] | – | – | – | – | – | – | – | – | – | Kb (Cavia porcellus [9]): 0.000851 µM
CNCCc1cnc(CCC(c2ccccc2)c2ccccc2)[nH]1 | – | – | – | – | – | – | – | 0.0398 | – | –
c1ccc(C(CCc2nc(CCNCCc3cnc[nH]3)c[nH]2)c2ccccc2)cc1 | – | – | > 1 | 7.67 | 0.0055 | 4.79 | – | 0.00977 | – | Kb (Cavia porcellus [12]): 0.00148 µM; Emax [13]: 56%; Concentration [14]: 0.1 µM; Emax [15]: 96%; Kb (Histamine H1 receptor [16]): 0.00955 µM; Emax [17]: 96%; EC50 (Histamine H2 receptor): 10 µM; EC50 (Histamine H1 receptor [18]): 0.295 µM; Kb (Histamine H1 receptor [19]): 0.00324 µM
NCCc1cnc(CCC(c2ccccc2)c2ccccc2)[nH]1 | – | – | – | – | – | – | – | 0.158 | – | –
c1ccc(C(CCc2nc(CCNCCCCc3c[nH]cn3)c[nH]2)c2ccccc2)cc1 | 10 | 86% | 0.0102 | 6.17 | 0.123 | 0.417 | 4.12 | – | – | Kb (Cavia porcellus [20]): 0.0017 µM
NCCc1c[nH]c(CCC(c2ccccc2)c2ccccc2)n1 | – | 100% and 84% | – | 6.04 | – | – | – | – | – | Emax [13]: 50%; Concentration [14]: 3 µM; Kb (Cavia porcellus [24]): 0.000977 µM

Further lines, with some results ahead:

Concentration [2] [µM] | Emax [3] | Kb (Histamine H3 receptor) [µM] | pKp [4] | EC50 (Histamine H1 receptor [5]) [µM] | Kb [6] [µM] | pD2 [7] | EC50 (Histamine H1 receptor [10]) [µM] | Compound | Kb (Cavia porcellus [1]) [µM] | further results
10 | 78% | > 0.501 | 6.02 | 0.115 | 1 | 4.37 | – | c1ccc(C(CCc2nc(CCNCCc3ccncc3)c[nH]2)c2ccccc2)cc1 | 0.00148 | –
10 | 48% | – | 6.18 | 0.117 | – | 4.05 | – | c1ccc(C(CCc2nc(CCNCCCc3cccnc3)c[nH]2)c2ccccc2)cc1 | 0.00182 | –
3 | 88% | – | 6.88 | 0.0135 | – | 4.77 | – | c1ccc(C(CCc2nc(CCNCCCCc3cccnc3)c[nH]2)c2ccccc2)cc1 | 0.0017 | –
10 | 48% | – | 5.69 | 0.269 | – | 4.36 | – | c1ccc(C(CCc2nc(CCNCCCc3ccncc3)c[nH]2)c2ccccc2)cc1 | – | pD2 (Cavia porcellus [11]): 8.49
10 | 84% | – | 6.56 | 0.024 | – | 4.59 | – | c1ccc(C(CCc2nc(CCNCCCCc3ccncc3)c[nH]2)c2ccccc2)cc1 | 0.00112 | –
3 | 84% | > 0.316 | 6.61 | 0.0263 | 0.562 | 5.25 | – | c1ccc(C(CCc2nc(CCNCCCCCc3cccnc3)c[nH]2)c2ccccc2)cc1 | 0.00148 | –
3 | 89% | > 0.501 | 7.45 | 0.00692 | 0.741 | 4.78 | 0.0141 | c1ccc(C(CCc2nc(CCNCCCCc3ccccn3)c[nH]2)c2ccccc2)cc1 | – | Emax [13]: 65%; Kb (Histamine H1 receptor [16]): 0.00617 µM; Emax [17]: 89%; Kb (Cavia porcellus [21]): 0.000661 µM; EC50 (Histamine H1 receptor [18]): 0.24 µM; Kb (Histamine H1 receptor [22]): 0.00162 µM
0.1 | 95% | 0.123 | 7.14 | 0.0135 | 0.776 | 3.92 | – | c1ccc(C(CCc2nc(CCNCCCc3c[nH]cn3)c[nH]2)c2ccccc2)cc1 | 0.00186 | –
10 | 64% | > 0.501 | 6.52 | 0.0776 | 7.08 | 4.62 | 0.0832 | c1ccc(C(CCc2nc(CCNCCc3cccnc3)c[nH]2)c2ccccc2)cc1 | 0.000851 | Emax [17]: 64%; Kb (Histamine H1 receptor [23]): 0.00324 µM
10 | 57% | – | 5.9 | 0.0955 | – | 4.12 | – | c1ccc(C(CCc2nc(CCNCCCCCc3ccncc3)c[nH]2)c2ccccc2)cc1 | – | pD2 (Cavia porcellus [11]): 8.63
10 | 92% | > 0.501 | – | 0.0214 | 5.01 | 4.37 | 0.0813 | c1ccc(C(CCc2nc(CCNCCc3ccccn3)c[nH]2)c2ccccc2)cc1 | – | Emax [13]: 59%; EC50 (Histamine H1 receptor [25]): 0.525 µM; Kb (Histamine H1 receptor [16]): 0.0105 µM; Emax [17]: 92%; pKp [26]: 7.15; Kb (Cavia porcellus [20]): 0.00174 µM; Kb (Histamine H1 receptor [22]): 0.00437 µM
3 | – | > 0.316 | 7.13 | 0.0214 | 0.457 | 4.96 | – | c1ccc(C(CCc2nc(CCNCCCc3ccccn3)c[nH]2)c2ccccc2)cc1 | – | Emax [17]: 80%; Kb (Cavia porcellus [20]): 0.00166 µM

From ChEMBL document CHEMBL1145924 (J Med Chem, 2003)
